# Hck-Nef inh = human Hck-Nef kinase inhibition; AID 463187; 220,000 compounds, 0.68% hits; P08631; Recombinant Hck-YEEI plus Nef, Z-Lyte FRET kinase assay; inhibition, % at 20 µM;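 active = Hck-Nef kinase inhibition above about 50%, limit read from the data; inactive = inhibition below that limit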;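 note: 0% = DMSO with Hck plus Nef and 100% = Hck alone without Nef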
# Target sequence (P08631 whole entry, looked up): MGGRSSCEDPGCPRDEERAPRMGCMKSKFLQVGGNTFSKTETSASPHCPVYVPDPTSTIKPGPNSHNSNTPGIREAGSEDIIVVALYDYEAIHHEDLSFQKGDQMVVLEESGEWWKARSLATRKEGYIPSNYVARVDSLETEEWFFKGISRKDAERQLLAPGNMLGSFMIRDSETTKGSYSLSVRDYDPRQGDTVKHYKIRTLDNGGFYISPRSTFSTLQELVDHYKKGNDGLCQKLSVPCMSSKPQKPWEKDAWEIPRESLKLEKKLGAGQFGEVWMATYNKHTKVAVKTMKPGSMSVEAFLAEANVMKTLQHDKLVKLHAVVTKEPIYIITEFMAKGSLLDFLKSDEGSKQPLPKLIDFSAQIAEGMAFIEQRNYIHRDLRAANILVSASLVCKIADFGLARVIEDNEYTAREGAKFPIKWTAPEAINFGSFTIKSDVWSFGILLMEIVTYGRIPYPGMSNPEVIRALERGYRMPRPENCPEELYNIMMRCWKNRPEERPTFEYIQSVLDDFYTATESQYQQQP
# WT yeast gro inh = growth inhibition of WT yeast, mitochondrial fusion screen; mitochondrial fusion phenotypic screen, WT strain; inhibition, % at 10 µM; 190,000 compounds, 2.1% hits; AID 1362; in the data active = inhibition above about 58%; tested in S. cerevisiae
# RAM inhibit = yeast RAM network inhibition | S. cerevisiae dse1pr::URA3 reporter, 5-FOA growth OD615, 2 d; analog-sensitive cbk1-as2 kinase mutant strain | inhibition, % at 50 µM | 190,000 compounds, 1.8% hits | AID 868;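 active = inhibition above a set limit, 3 SD over mean compound inhibition, cut at about 8.4% in these data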;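 note: 0% = DMSO-only wells with no growth and 100% = 10 µM 1-NA-PP1 full growth; inhibition rescues growth on 5-FOA so higher OD means more RAM inhibition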
# Calb biofilm kill = mixture kills Candida albicans biofilm cells; C. albicans biofilm persisters + clotrimazole, fluorescence viability; primary screen in compound mixtures of four per well; inhibition, % at 7.6 µM; 120,000 compounds, 0.02% hits;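 active = inhibition above 30.3% in the primary screen of four-compound pools, then above 30% when the compound was retested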;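 note: compounds exposed to preformed 24 h biofilms for 48 h; 0% = untreated biofilm control and 100% = clotrimazole plus chlorhexidine kill blank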
#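 Test system: C. albicans biofilms. Buffer or medium: RPMI/MOPS medium, pH 7.0. Timing: 48 h compound exposure at 37 °C. Technique: Alamar Blue fluorescence. Evaluation: percent inhibition of biofilm viability.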
# p47phox inh = p47phox (human) inhibition. p47phox/p22phox peptide binding, fluorescence polarization, 2 h. inhibition, % at 24.7 µM. 220,000 compounds, 0.53% hits. AID 1274;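 active = inhibition above about 30%, limit read from the data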;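 note: 0% = p47phox with labelled peptide and 100% = labelled peptide alone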
# Arbovirus inh = arbovirus infection inhibition. arbovirus infection cell-based antiviral screen. 200,000 compounds, 0.37% hits. inhibition, % at 10 µM; in the data active = inhibition above about 30%
# Numbers without * were called inactive; · = no result shown. Compounds with a hit are over-represented: about 4.6% of the library has one in this group of screens.
SMILES,Hck-Nef inh,WT yeast gro inh,RAM inhibit,Calb biofilm kill,p47phox inh,Arbovirus inh
O=C(NCc1ccccc1)NCC12CC3CC(CC(C3)C1)C2,7,21,0,-8,0,-2
Cc1ccccc1OC1C(=O)N(Cc2ccc3c(c2)OCO3)C1c1sccc1C (centres undefined),0,20,10*,·,-11,9
Cc1c(C)c2cc(Cl)c(O)c(CN3CCCC(C)C3)c2oc1=O (centres undefined),81*,66*,-1,·,-9,5
c1cncc(-c2nc(NCC3COc4ccccc4O3)c3ccccc3n2)c1 (centres undefined),9,67*,1,·,-24,-36
O=C(NC(=S)Nc1cnc2ccccc2c1)c1ccccc1,139*,23,-1,-7,-7,-5
CCCOc1ccc2c(C)c(CC(=O)OC)c(=O)oc2c1,7,8,1,·,-7,-1
COc1ccc(C(=O)NCc2cccnc2)cc1S(=O)(=O)N1CCCc2ccccc21,21,-9,0,9,-2,6
CCCc1sc(N/N=C/c2ccccn2)nc1-c1ccc(F)cc1,-1,83*,3,14,-20,-26
Cc1ccc(NC(=S)NC(NC(=O)c2ccccc2C)C(Cl)(Cl)Cl)c(C)c1 (centres undefined),0,21,1,·,1,-23
CCC(C)[C@@H](NC(=O)OC(C)(C)C)c1nnc(S(=O)(=O)Cc2cccc(C)c2)o1 (some centres undefined),-2,-7,6,·,60*,-35
Cc1ccc(NC(=O)COC(=O)Cc2ccsc2)cc1S(=O)(=O)N(C)C,21,·,·,21,-3,·
CCOC(=O)c1cnc(SCc2nc(N)nc(Nc3ccc(C)cc3)n2)nc1N,1,-11,1,·,-11,44*
O=C(N/N=C/c1cccc(O)c1)c1ccc(COc2cccc3cccnc23)cc1,5,-1,2,16,-21,-3
COc1ccc(-c2cc3ccccc3oc2=O)cc1NC(=O)c1ccc([N+](=O)[O-])o1,8,39,3,·,40*,-6
Cc1ccc(NC(=O)c2ccccc2NS(=O)(=O)c2ccc(Cl)s2)cc1,7,82*,0,12,-25,-9
Nc1c(C(=O)Nc2ccccc2F)sc2nc(-c3ccco3)ccc12,-1,-3,9.2*,·,-41,-3
COc1ccc(/C=N/OC(=O)Nc2ccc(Cl)cc2)c(OC)c1,4,·,·,11,-26,·
CC(=O)Nc1ccc(SC[C@H](c2ccccc2)N2CCN(CCc3ccccc3)CCC2=O)cc1,25,·,·,18,-13,·
NNC(=O)c1cccc(COc2ccc(Br)cc2)c1,0,73*,0,13,-4,-17
CCCC1=NN(c2ccc([N+](=O)[O-])cc2)C(=O)/C1=C/N(C)C,6,-4,4,4,4,17
Cc1cc(C)c(S(=O)(=O)NCC2CCC(C(=O)NCCCN3CCOCC3)CC2)c(C)c1 (centres undefined),-1,-1,-1,·,39*,-2
CCCn1c(=C(C#N)C#N)s/c(=C2\C=Cc3ccccc3N2CC)c1=O,3,6,3,·,37*,2
CC12CCC(=O)N1C(C(=O)OCC(=O)Nc1ccc(Cl)c(Cl)c1)CS2 (centres undefined),19,16,0,11,-12,2
Cc1c(Cl)cccc1NC(=O)NCc1ccncc1,23,-2,0,11,-3,6
CCCCCNC(=O)c1cc(S(=O)(=O)N2CCCC2)ccc1F,1,1,0,12,-6,1
SMILES,Hck-Nef inh,WT yeast gro inh,RAM inhibit,Calb biofilm kill,p47phox inh,Arbovirus inh
COc1ccc(-c2cc(C(=O)Nc3ccccc3SC)no2)cc1OC,2,16,8.7*,·,3,-11
COc1ccc2cc3cc(C(=O)Nc4cc(OC)c(OC)c(OC)c4)oc3nc2c1,1,-11,1,·,-4,2
Cc1cc(C(=O)COC(=O)c2ccccc2O)c(C)n1Cc1cccs1,11,10,9.0*,·,-34,-5
O=C(Nc1cccc(C(F)(F)F)c1)N(Cc1ccc(Cl)cc1)CC(O)C(F)(F)F (centres undefined),-2,84*,0,·,-4,-42
CC(C)(C)c1ccc(OCc2ccc(C(=O)N/N=C3\CC4CC=CC34)cc2)cc1 (centres undefined),3,72*,-1,16,-10,-32
CC1=CC(C)(C)N(S(=O)(=O)c2ccc(F)cc2)c2ccccc21,3,37,6,·,-11,-5
CCn1c(SCc2nc3ccccc3[nH]2)nnc1-c1ccc(OC)cc1,1,6,3,·,-15,7
O=C(O)CSCc1cnn(-c2ccccc2)c1-n1cccc1,3,8,3,·,-8,2
Oc1ccc(/C=N/n2cc(-c3ccccc3)[nH]c2=S)cc1,24,16,1,1,7,3
COc1cc2c(=O)n(-c3ccc(C)cc3)c(=O)n(CC(=O)c3ccc4c(c3)OCO4)c2cc1OC,-7,-78,9.1*,·,-11,20
Cc1ccc(-n2nc(C(=O)N3CCN(C)CC3)c3c4ccccc4n(C)c3c2=O)cc1,11,·,·,·,·,·
O=C(Nc1cc(C(F)(F)F)ccc1N1CCCCC1)c1ccc(Br)o1,-1,-2,11*,·,-1,-4
CN1CCN(C2=Cc3ccc(Cl)cc3Sc3ccc(F)cc32)CC1,9,51,2,14,-37,-38
COc1ccc(NS(=O)(=O)c2cccc(C(=O)N/N=C(\C)c3ccncc3)c2)cc1,6,-6,0,8,-2,-5
Cc1nc2ccccc2c2oc(C(=O)NCc3ccc4c(c3)OCO4)cc12,0,9,-1,·,121*,-8
Cc1ccc(S(=O)(=O)c2c(C)cc(C)nc2Oc2cccc(C)c2C)cc1,-1,66*,4,·,0,-18
COc1cc(NC(=S)NC(=O)C(C)C)ccc1NC(=O)c1cc2ccccc2o1,-6,18,9.5*,20,-7,4
CCOc1ccc(NC(=O)c2cccc3c2C(=O)N(Cc2cccnc2)C3)cc1,-2,10,-1,·,-5,-3
CCCCCNc1nc2ccccc2nc1NS(=O)(=O)c1cccs1,2,20,2,·,-12,32*
COc1ccc([C@H]2[C@H](C(=O)OC(C)(C)C)N3N=Cc4ccccc4C3C23C(=O)c2ccccc2C3=O)cc1OC (some centres undefined),2,9,5,14,-16,-14
N#CC1(c2ccccc2)CCC(=O)N1c1ccccc1 (centres undefined),22,·,·,-1,-10,·
CSCC[C@H](NC(=O)C(C)Oc1ccc(Cl)cc1)c1nc2ccccc2[nH]1 (some centres undefined),-3,15,1,14,-5,-14
Cc1ccc(N2CCN(C(=O)c3ccccc3)CC2)c(C)c1,3,20,3,·,92*,7

# Assay outcomes: PubChem, several laboratories
